Experimental data published in ChEMBL document CHEMBL2429855, “Efforts toward broadening the spectrum of arylomycin antibiotic activity” (Bioorg Med Chem Lett, 2013).
In brackets after ≈: the same amount, converted by molar mass.

Experiments:
[1] = tested on: Staphylococcus epidermidis; assay: Antibacterial activity against wild type Staphylococcus epidermidis RP62A assessed as growth inhibition after 22 hrs by broth microdilution method; assay type: functional
Method in brief: (§1)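 MIC by broth microdilution against wild-type S. epidermidis RP62A, MSSA 8325, MRSA USA300 and E. coli MG1655. Also tested: S. aureus 8325 and E. coli MG1655 mutants made sensitive by mutating the resistance-conferring SPase Pro residue, an lptD hyperpermeable E. coli (outer membrane permeable to large molecules), and an E. coli combining lptD with SPase sensitization.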

[2] = target: T1, Signal peptidase IB (Staphylococcus aureus, UniProt P0A070); assay: Binding affinity to Staphylococcus aureus type-1 signal peptidase using decanoyl-LSSPAYNO2A-ADKabzPD and decanyol-LTPTAYNO2A-ASKKabzDD as substrate by fluorescence assay
T1 sequence (P0A070 whole entry): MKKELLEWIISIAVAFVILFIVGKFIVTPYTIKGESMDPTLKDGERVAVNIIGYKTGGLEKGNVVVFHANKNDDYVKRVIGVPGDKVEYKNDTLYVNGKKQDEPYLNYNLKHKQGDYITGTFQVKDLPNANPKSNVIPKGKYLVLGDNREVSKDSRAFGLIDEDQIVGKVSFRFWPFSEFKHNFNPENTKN

[3] = tested on: Staphylococcus aureus; assay: Antibacterial activity against wild type methicillin-resistant Staphylococcus aureus USA300 assessed as growth inhibition after 22 hrs by broth microdilution method; assay type: functional; conditions: USA300, 22 h; method in brief: as §1
[4] = tested on: Escherichia coli; assay: Antibacterial activity against Escherichia coli MG1655 harboring lptD mutation assessed as growth inhibition after 22 hrs by broth microdilution method; assay type: functional; conditions: K-12 substr. MG1655, 22 h; method in brief: as §1
[5] = tested on: Escherichia coli; assay: Antibacterial activity against Escherichia coli MG1655 harboring lptD lepB (P84L) mutation assessed as growth inhibition after 22 hrs by broth microdilution method; assay type: functional; conditions: K-12 substr. MG1655, 22 h; method in brief: as §1
[6] = tested on: Escherichia coli; assay: Antibacterial activity against Escherichia coli MG1655 harboring lepB (P84L) mutation assessed as growth inhibition after 22 hrs by broth microdilution method; assay type: functional; conditions: K-12 substr. MG1655, 22 h; method in brief: as §1
[7] = tested on: Staphylococcus aureus; assay: Antibacterial activity against wild type methicillin-sensitive Staphylococcus aureus 8325 assessed as growth inhibition after 22 hrs by broth microdilution method; assay type: functional; conditions: NCTC 8325, 22 h; method in brief: as §1
[8] = tested on: Staphylococcus aureus; assay: Antibacterial activity against Staphylococcus aureus 8325 harboring spsB (P29S) mutation assessed as growth inhibition after 22 hrs by broth microdilution method; assay type: functional; conditions: NCTC 8325, 22 h; method in brief: as §1
[9] = tested on: Escherichia coli; assay: Antibacterial activity against wild type Escherichia coli MG1655 assessed as growth inhibition after 22 hrs by broth microdilution method; assay type: functional; conditions: K-12 substr. MG1655, 22 h; method in brief: as §1
[10] = target: Signal peptidase I (Escherichia coli K-12, UniProt P00803); assay: Binding affinity to Escherichia coli type-1 signal peptidase lepB using decanoyl-LSSPAYNO2A-ADKabzPD and decanyol-LTPTAYNO2A-ASKKabzDD as substrate by fluorescence assay

Compound | MIC [1] [µg/mL] | IC50 [2] [nM] | MIC [3] [µg/mL] | MIC [4] [µg/mL] | MIC [5] [µg/mL] | MIC [6] [µg/mL] | MIC [7] [µg/mL] | MIC [8] [µg/mL] | MIC [9] [µg/mL] | IC50 [10] [nM]
CCCCCCCCCCCCCCCC(=O)N(C)[C@H](CO)C(=O)N[C@H](C)C(=O)NCC(=O)N(C)[C@@H]1C(=O)N[C@@H](C)C(=O)N[C@H](C(=O)O)Cc2ccc(O)c(c2)-c2cc1ccc2OCCO | 1 (≈ 1.08 µM) | 4220 | > 64 | 16 (≈ 17.3 µM) | 0.02 (≈ 0.0216 µM) | 1 (≈ 1.08 µM) | > 64 | 8 (≈ 8.65 µM) | > 64 | 75.7
CCCCCCCCCCCCCCCC(=O)N(C)[C@H](CO)C(=O)N[C@H](C)C(=O)NCC(=O)N(C)[C@@H]1C(=O)N[C@@H](C)C(=O)N[C@H](CC(=O)NCC=O)Cc2ccc(O)c(c2)-c2cc1ccc2O | 32 (≈ 34.2 µM) | > 21400 | > 64 | > 64 | 2 (≈ 2.14 µM) | > 64 | > 64 | > 64 | > 64 | 1010
CCCCCCCCCCCCCCCC(=O)N(C)[C@H](CO)C(=O)N[C@H](C)C(=O)NCC(=O)N(C)[C@@H]1C(=O)N[C@@H](C)C(=O)N[C@H](C(=O)O)Cc2ccc(O)c(c2)-c2cc1ccc2OP(=O)(O)O | 0.3 (≈ 0.312 µM) | 1980 | > 64 | 32 (≈ 33.3 µM) | 0.03 (≈ 0.0312 µM) | 1 (≈ 1.04 µM) | > 64 | > 64 | > 64 | 146
CCCCCCCCCCCCCCCC(=O)N(C)[C@H](CO)C(=O)N[C@H](C)C(=O)NCC(=O)N(C)[C@@H]1C(=O)N[C@@H](C)C(=O)N[C@H](C(=O)NCC=O)Cc2ccc(O)c(c2)-c2cc1ccc2OP(=O)(OCc1ccccc1)OCc1ccccc1 | 1 (≈ 0.846 µM) | 152 | > 64 | 64 (≈ 54.1 µM) | 0.3 (≈ 0.254 µM) | 16 (≈ 13.5 µM) | > 64 | 32 (≈ 27.1 µM) | > 64 | 195
CCCCCCCCCCCCCCCC(=O)N(C)[C@H](CO)C(=O)N[C@H](C)C(=O)NCC(=O)N(C)[C@@H]1C(=O)N[C@@H](C)C(=O)N[C@H](C(=O)O)Cc2ccc(O)c(c2)-c2cc1ccc2OCCN | 0.1 (≈ 0.108 µM) | 3460 | 32 (≈ 34.6 µM) | 4 (≈ 4.33 µM) | 0.004 (≈ 0.00433 µM) | 0.5 (≈ 0.541 µM) | > 64 | 4 (≈ 4.33 µM) | > 64 | 55.2
CCCCCCCCCCCCCCCC(=O)N(C)[C@H](CO)C(=O)N[C@H](C)C(=O)NCC(=O)N(C)[C@@H]1C(=O)N[C@@H](C)C(=O)N[C@H](C(=O)NCC=O)Cc2ccc(O)c(c2)-c2cc1ccc2OCCN | 1 (≈ 1.04 µM) | 332 | > 64 | > 64 | 0.06 (≈ 0.0622 µM) | 2 (≈ 2.07 µM) | > 64 | 32 (≈ 33.2 µM) | > 64 | 87
CCCCCCCCCCCCCCCC(=O)N(C)[C@H](CO)C(=O)N[C@H](C)C(=O)NCC(=O)N(C)[C@@H]1C(=O)N[C@@H](C)C(=O)N[C@H](C(=O)NCC=O)Cc2ccc(O)c(c2)-c2cc1ccc2OCCO | 2 (≈ 2.07 µM) | 63.1 | 64 (≈ 66.2 µM) | 16 (≈ 16.6 µM) | 0.03 (≈ 0.031 µM) | 2 (≈ 2.07 µM) | > 64 | 8 (≈ 8.28 µM) | > 64 | 9.31
CCCCCCCCCCCCCCCC(=O)N(C)[C@H](CO)C(=O)N[C@H](C)C(=O)NCC(=O)N(C)[C@@H]1C(=O)N[C@@H](C)C(=O)N[C@H](C(=O)NCP(=O)(OCC)OCC)Cc2ccc(O)c(c2)-c2cc1ccc2O | 8 (≈ 7.77 µM) | > 19400 | > 64 | > 64 | 2 (≈ 1.94 µM) | > 64 | > 64 | > 64 | > 64 | > 19400
CCCCCCCCCCCCCCCC(=O)N(C)[C@H](CO)C(=O)N[C@H](C)C(=O)NCC(=O)N(C)[C@@H]1C(=O)N[C@@H](C)C(=O)N[C@H](C(=O)NCP(=O)(Oc2ccccc2)Oc2ccccc2)Cc2ccc(O)c(c2)-c2cc1ccc2O | > 64 | > 17800 | > 64 | > 64 | 8 (≈ 7.1 µM) | > 64 | > 64 | > 64 | > 64 | > 17800
CCCCCCCCCCCCCCCC(=O)N(C)[C@H](CO)C(=O)N[C@H](C)C(=O)NCC(=O)N(C)[C@@H]1C(=O)N[C@@H](C)C(=O)N[C@H](C(=O)NCC=O)Cc2ccc(O)c(c2)-c2cc1ccc2O | 2 (≈ 2.17 µM) | 53.1 | 16 (≈ 17.4 µM) | > 64 | 0.06 (≈ 0.0651 µM) | 4 (≈ 4.34 µM) | > 64 | 8 (≈ 8.68 µM) | > 64 | 16.3
CCCCCCCCCCCCCCCC(=O)N(C)[C@H](CO)C(=O)N[C@H](C)C(=O)NCC(=O)N(C)[C@@H]1C(=O)N[C@@H](C)C(=O)N[C@H](C(=O)NCP(=O)(OC)OC)Cc2ccc(O)c(c2)-c2cc1ccc2O | 8 (≈ 7.98 µM) | > 20000 | > 64 | > 64 | 2 (≈ 2 µM) | 64 (≈ 63.9 µM) | > 64 | > 64 | > 64 | 20000
CCCCCCCCCCCCCCCC(=O)N(C)[C@H](CO)C(=O)N[C@H](C)C(=O)NCC(=O)N(C)[C@@H]1C(=O)N[C@@H](C)C(=O)N[C@H](C(=O)NCP(=O)(O)O)Cc2ccc(O)c(c2)-c2cc1ccc2O | 8 (≈ 8.21 µM) | 16400 | 64 (≈ 65.7 µM) | > 64 | 0.1 (≈ 0.103 µM) | 4 (≈ 4.11 µM) | > 64 | > 64 | > 64 | 842
CCCCCCCCCCCCCCCC(=O)N(C)[C@H](CO)C(=O)N[C@H](C)C(=O)NCC(=O)N(C)[C@@H]1C(=O)N[C@@H](C)C(=O)N[C@H](C(=O)O)Cc2ccc(O)c(c2)-c2cc1ccc2O [ARYLOMYCIN C16] | 0.25 (≈ 0.284 µM) | 1800 | > 64 | 16 (≈ 18.2 µM) | 0.02 (≈ 0.0227 µM) | 0.5 (≈ 0.567 µM) | > 64 | 4 (≈ 4.54 µM) | > 64 | 70
